Data from ChEMBL document CHEMBL5058577, “EUbOPEN Chemogenomics Library 2 (Multiplex)” (2022).

Test system: HEK-293T
Test: Multiplex assay against HEK293T
Type: toxicity, cell-based
Details: human
How it was run: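 On a CQ1 microscope at 37°C and 5% CO2, live cells were imaged after compound addition. They had been stained at seeding with Hoechst33342, BioTracker Green Microtubule Cytoskeleton Dye, MitoTracker Red and Annexin V Alexa Fluor 680. CellPathfinder machine-learning gating assigned cells to Hoechst high-intensity objects or normal cells, normal cells to healthy, pyknosed or fragmented nuclei, and pyknosed cells to mitotic or apoptotic. Tubulin, mitochondrial-mass and membrane-permeability phenotypes are per cents of healthy-nucleus cells.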

[1] = 12 h, 1 µM, compound concentration 1 uM, replicate 1
[2] = 12 h, 1 µM, compound concentration 1 uM, replicate 2
[3] = 12 h, 10 µM, compound concentration 10 uM, replicate 1
[4] = 12 h, 10 µM, compound concentration 10 uM, replicate 2
[5] = 24 h, 1 µM, compound concentration 1 uM, replicate 1
[6] = 24 h, 1 µM, compound concentration 1 uM, replicate 2
[7] = 24 h, 10 µM, compound concentration 10 uM, replicate 1
[8] = 24 h, 10 µM, compound concentration 10 uM, replicate 2
[9] = 48 h, 1 µM, compound concentration 1 uM, replicate 1
[10] = 48 h, 1 µM, compound concentration 1 uM, replicate 2
[11] = 48 h, 10 µM, compound concentration 10 uM, replicate 1
[12] = 48 h, 10 µM, compound concentration 10 uM, replicate 2

CCc1nn2c(C)cc(C)nc2c1Cc1ccc(-c2nnc(C3CCNCC3)o2)cc1
Population Apoptotic (%) [1]: 35% | Population Fragmented Nuclei (%) [1]: 9% | Population Healthy Nuclei (%) [1]: 80% | Population Hoechst High Intensity Objects (%) [1]: 7% | Population Membrane Permeable-Phenotype (%) [1]: 0% | Population Mitochondria Different-Phenotype (%) [1]: 54% | Population Mitotic Cells (%) [1]: 64% | Population Normal (%) [1]: 92% | Population Pyknosed Nuclei (%) [1]: 10% | Population Tubulin-Different-Phenotype (%) [1]: 37% | Total Cell Count [1]: 401 | Population Apoptotic (%) [2]: 51% | Population Fragmented Nuclei (%) [2]: 7% | Population Healthy Nuclei (%) [2]: 78% | Population Hoechst High Intensity Objects (%) [2]: 5% | Population Mitochondria Different-Phenotype (%) [2]: 62% | Population Mitotic Cells (%) [2]: 48% | Population Normal (%) [2]: 94% | Population Pyknosed Nuclei (%) [2]: 13% | Population Tubulin-Different-Phenotype (%) [2]: 19% | Total Cell Count [2]: 395 | Population Apoptotic (%) [3]: 63% | Population Fragmented Nuclei (%) [3]: 6% | Population Healthy Nuclei (%) [3]: 68% | Population Hoechst High Intensity Objects (%) [3]: 11% | Population Membrane Permeable-Phenotype (%) [3]: 0% | Population Mitochondria Different-Phenotype (%) [3]: 85% | Population Mitotic Cells (%) [3]: 36% | Population Normal (%) [3]: 88% | Population Pyknosed Nuclei (%) [3]: 25% | Population Tubulin-Different-Phenotype (%) [3]: 65% | Total Cell Count [3]: 319 | Population Apoptotic (%) [4]: 56% | Population Fragmented Nuclei (%) [4]: 4% | Population Healthy Nuclei (%) [4]: 78% | Population Hoechst High Intensity Objects (%) [4]: 12% | Population Mitochondria Different-Phenotype (%) [4]: 86% | Population Mitotic Cells (%) [4]: 43% | Population Normal (%) [4]: 87% | Population Pyknosed Nuclei (%) [4]: 17% | Population Tubulin-Different-Phenotype (%) [4]: 48% | Total Cell Count [4]: 293 | Population Apoptotic (%) [5]: 44% | Population Fragmented Nuclei (%) [5]: 10% | Population Healthy Nuclei (%) [5]: 76% | Population Hoechst High Intensity Objects (%) [5]: 4% | Population Membrane Permeable-Phenotype (%) [5]: 0% | Population Mitochondria Different-Phenotype (%) [5]: 36% | Population Mitotic Cells (%) [5]: 55% | Population Normal (%) [5]: 95% | Population Pyknosed Nuclei (%) [5]: 13% | Population Tubulin-Different-Phenotype (%) [5]: 23% | Total Cell Count [5]: 529 | Population Apoptotic (%) [6]: 34% | Population Fragmented Nuclei (%) [6]: 7% | Population Healthy Nuclei (%) [6]: 78% | Population Hoechst High Intensity Objects (%) [6]: 5% | Population Mitochondria Different-Phenotype (%) [6]: 50% | Population Mitotic Cells (%) [6]: 65% | Population Normal (%) [6]: 94% | Population Tubulin-Different-Phenotype (%) [6]: 19% | Total Cell Count [6]: 542 | Population Apoptotic (%) [7]: 69% | Population Fragmented Nuclei (%) [7]: 11% | Population Healthy Nuclei (%) [7]: 72% | Population Hoechst High Intensity Objects (%) [7]: 5% | Population Membrane Permeable-Phenotype (%) [7]: 0% | Population Mitochondria Different-Phenotype (%) [7]: 73% | Population Mitotic Cells (%) [7]: 30% | Population Normal (%) [7]: 94% | Population Pyknosed Nuclei (%) [7]: 15% | Population Tubulin-Different-Phenotype (%) [7]: 50% | Total Cell Count [7]: 448 | Population Apoptotic (%) [8]: 41% | Population Fragmented Nuclei (%) [8]: 10% | Population Healthy Nuclei (%) [8]: 77% | Population Hoechst High Intensity Objects (%) [8]: 7% | Population Mitochondria Different-Phenotype (%) [8]: 78% | Population Mitotic Cells (%) [8]: 58% | Population Normal (%) [8]: 92% | Population Pyknosed Nuclei (%) [8]: 11% | Population Tubulin-Different-Phenotype (%) [8]: 45% | Total Cell Count [8]: 389 | Population Apoptotic (%) [9]: 28% | Population Fragmented Nuclei (%) [9]: 12% | Population Healthy Nuclei (%) [9]: 79% | Population Hoechst High Intensity Objects (%) [9]: 2% | Population Membrane Permeable-Phenotype (%) [9]: 0% | Population Mitochondria Different-Phenotype (%) [9]: 25% | Population Mitotic Cells (%) [9]: 71% | Population Normal (%) [9]: 97% | Population Pyknosed Nuclei (%) [9]: 8% | Population Tubulin-Different-Phenotype (%) [9]: 15% | Total Cell Count [9]: 842 | Population Apoptotic (%) [10]: 32% | Population Fragmented Nuclei (%) [10]: 11% | Population Healthy Nuclei (%) [10]: 83% | Population Hoechst High Intensity Objects (%) [10]: 5% | Population Mitochondria Different-Phenotype (%) [10]: 24% | Population Mitotic Cells (%) [10]: 67% | Population Normal (%) [10]: 94% | Population Pyknosed Nuclei (%) [10]: 5% | Population Tubulin-Different-Phenotype (%) [10]: 10% | Total Cell Count [10]: 829 | Population Apoptotic (%) [11]: 54% | Population Fragmented Nuclei (%) [11]: 14% | Population Healthy Nuclei (%) [11]: 72% | Population Hoechst High Intensity Objects (%) [11]: 4% | Population Membrane Permeable-Phenotype (%) [11]: 0% | Population Mitochondria Different-Phenotype (%) [11]: 59% | Population Mitotic Cells (%) [11]: 45% | Population Normal (%) [11]: 95% | Population Pyknosed Nuclei (%) [11]: 13% | Population Tubulin-Different-Phenotype (%) [11]: 32% | Total Cell Count [11]: 517 | Population Apoptotic (%) [12]: 50% | Population Fragmented Nuclei (%) [12]: 12% | Population Healthy Nuclei (%) [12]: 80% | Population Hoechst High Intensity Objects (%) [12]: 3% | Population Mitochondria Different-Phenotype (%) [12]: 56% | Population Mitotic Cells (%) [12]: 50% | Population Normal (%) [12]: 96% | Population Pyknosed Nuclei (%) [12]: 6% | Population Tubulin-Different-Phenotype (%) [12]: 26% | Total Cell Count [12]: 607

CN1C[C@H](C(=O)N[C@]2(C)O[C@@]3(O)[C@@H]4CCCN4C(=O)[C@H](Cc4ccccc4)N3C2=O)C[C@@H]2c3cccc4[nH]cc(c34)C[C@H]21.CS(=O)(=O)O [DIHYDROERGOTAMINE MESYLATE]
Population Apoptotic (%) [1]: 38% | Population Fragmented Nuclei (%) [1]: 6% | Population Healthy Nuclei (%) [1]: 84% | Population Hoechst High Intensity Objects (%) [1]: 5% | Population Membrane Permeable-Phenotype (%) [1]: 0% | Population Mitochondria Different-Phenotype (%) [1]: 41% | Population Mitotic Cells (%) [1]: 61% | Population Normal (%) [1]: 94% | Population Pyknosed Nuclei (%) [1]: 8% | Population Tubulin-Different-Phenotype (%) [1]: 26% | Total Cell Count [1]: 418 | Population Apoptotic (%) [2]: 46% | Population Fragmented Nuclei (%) [2]: 3% | Population Healthy Nuclei (%) [2]: 81% | Population Mitochondria Different-Phenotype (%) [2]: 65% | Population Mitotic Cells (%) [2]: 53% | Population Pyknosed Nuclei (%) [2]: 14% | Population Tubulin-Different-Phenotype (%) [2]: 17% | Total Cell Count [2]: 285 | Population Apoptotic (%) [3]: 31% | Population Fragmented Nuclei (%) [3]: 7% | Population Healthy Nuclei (%) [3]: 76% | Population Hoechst High Intensity Objects (%) [3]: 9% | Population Membrane Permeable-Phenotype (%) [3]: 0% | Population Mitochondria Different-Phenotype (%) [3]: 48% | Population Mitotic Cells (%) [3]: 68% | Population Normal (%) [3]: 90% | Population Pyknosed Nuclei (%) [3]: 15% | Population Tubulin-Different-Phenotype (%) [3]: 29% | Total Cell Count [3]: 403 | Population Apoptotic (%) [4]: 53% | Population Fragmented Nuclei (%) [4]: 5% | Population Healthy Nuclei (%) [4]: 80% | Population Hoechst High Intensity Objects (%) [4]: 11% | Population Mitochondria Different-Phenotype (%) [4]: 61% | Population Mitotic Cells (%) [4]: 46% | Population Normal (%) [4]: 88% | Population Pyknosed Nuclei (%) [4]: 13% | Population Tubulin-Different-Phenotype (%) [4]: 23% | Total Cell Count [4]: 435 | Population Apoptotic (%) [5]: 28% | Population Fragmented Nuclei (%) [5]: 9% | Population Healthy Nuclei (%) [5]: 80% | Population Hoechst High Intensity Objects (%) [5]: 4% | Population Membrane Permeable-Phenotype (%) [5]: 0% | Population Mitochondria Different-Phenotype (%) [5]: 28% | Population Mitotic Cells (%) [5]: 71% | Population Normal (%) [5]: 95% | Population Pyknosed Nuclei (%) [5]: 9% | Population Tubulin-Different-Phenotype (%) [5]: 20% | Total Cell Count [5]: 621 | Population Apoptotic (%) [6]: 51% | Population Fragmented Nuclei (%) [6]: 7% | Population Healthy Nuclei (%) [6]: 84% | Population Hoechst High Intensity Objects (%) [6]: 3% | Population Mitochondria Different-Phenotype (%) [6]: 41% | Population Mitotic Cells (%) [6]: 48% | Population Normal (%) [6]: 96% | Population Pyknosed Nuclei (%) [6]: 8% | Population Tubulin-Different-Phenotype (%) [6]: 12% | Total Cell Count [6]: 341 | Population Apoptotic (%) [7]: 27% | Population Fragmented Nuclei (%) [7]: 10% | Population Healthy Nuclei (%) [7]: 76% | Population Hoechst High Intensity Objects (%) [7]: 5% | Population Membrane Permeable-Phenotype (%) [7]: 0% | Population Mitochondria Different-Phenotype (%) [7]: 33% | Population Mitotic Cells (%) [7]: 72% | Population Normal (%) [7]: 94% | Population Pyknosed Nuclei (%) [7]: 13% | Population Tubulin-Different-Phenotype (%) [7]: 26% | Total Cell Count [7]: 480 | Population Apoptotic (%) [8]: 32% | Population Fragmented Nuclei (%) [8]: 9% | Population Healthy Nuclei (%) [8]: 84% | Population Hoechst High Intensity Objects (%) [8]: 6% | Population Mitochondria Different-Phenotype (%) [8]: 39% | Population Mitotic Cells (%) [8]: 67% | Population Normal (%) [8]: 93% | Population Pyknosed Nuclei (%) [8]: 6% | Population Tubulin-Different-Phenotype (%) [8]: 16% | Total Cell Count [8]: 567 | Population Apoptotic (%) [9]: 29% | Population Fragmented Nuclei (%) [9]: 14% | Population Healthy Nuclei (%) [9]: 78% | Population Hoechst High Intensity Objects (%) [9]: 2% | Population Membrane Permeable-Phenotype (%) [9]: 1% | Population Mitochondria Different-Phenotype (%) [9]: 17% | Population Mitotic Cells (%) [9]: 70% | Population Normal (%) [9]: 97% | Population Pyknosed Nuclei (%) [9]: 6% | Population Tubulin-Different-Phenotype (%) [9]: 11% | Total Cell Count [9]: 1011 | Population Apoptotic (%) [10]: 28% | Population Fragmented Nuclei (%) [10]: 12% | Population Healthy Nuclei (%) [10]: 82% | Population Membrane Permeable-Phenotype (%) [10]: 0% | Population Mitochondria Different-Phenotype (%) [10]: 23% | Population Mitotic Cells (%) [10]: 71% | Population Pyknosed Nuclei (%) [10]: 5% | Population Tubulin-Different-Phenotype (%) [10]: 9% | Total Cell Count [10]: 524 | Population Apoptotic (%) [11]: 22% | Population Fragmented Nuclei (%) [11]: 15% | Population Healthy Nuclei (%) [11]: 76% | Population Hoechst High Intensity Objects (%) [11]: 2% | Population Membrane Permeable-Phenotype (%) [11]: 0% | Population Mitochondria Different-Phenotype (%) [11]: 20% | Population Mitotic Cells (%) [11]: 77% | Population Normal (%) [11]: 97% | Population Pyknosed Nuclei (%) [11]: 7% | Population Tubulin-Different-Phenotype (%) [11]: 12% | Total Cell Count [11]: 778 | Population Apoptotic (%) [12]: 31% | Population Healthy Nuclei (%) [12]: 77% | Population Hoechst High Intensity Objects (%) [12]: 1% | Population Mitochondria Different-Phenotype (%) [12]: 21% | Population Mitotic Cells (%) [12]: 68% | Population Normal (%) [12]: 98% | Population Pyknosed Nuclei (%) [12]: 6% | Population Tubulin-Different-Phenotype (%) [12]: 11% | Total Cell Count [12]: 793
